Test results taken from ChEMBL document CHEMBL3421570, “Combinatorial Libraries As a Tool for the Discovery of Novel, Broad-Spectrum Antibacterial Agents Targeting the ESKAPE Pathogens” (J Med Chem, 2015).
Activity calls are given as the source filed them. The rule behind the calls is not given here.

Experiments:
Enterococcus faecium [1] = test: Antimicrobial activity against Enterococcus faecium assessed as inhibition of microbial growth at 45 uM after 24 hrs; assay type: functional, organism-based
How it was run: (§1)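 Broth microdilution single-concentration read: overnight cultures diluted 1:1000, compound in DMF (≤2.0%) added, 37°C for 24 h, growth inhibition scored visually by lack of turbidity; triplicate. Gram-positives grown in TSB, Gram-negatives in LB.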

Staphylococcus aureus [2] = test: Antimicrobial activity against Staphylococcus aureus assessed as inhibition of microbial growth at 45 uM after 24 hrs; assay type: functional, organism-based; how it was run: as §1
Klebsiella pneumoniae [3] = test: Antimicrobial activity against Klebsiella pneumoniae assessed as inhibition of microbial growth at 45 uM after 24 hrs; assay type: functional, organism-based; how it was run: as §1
Acinetobacter baumannii [4] = test: Antimicrobial activity against Acinetobacter baumannii assessed as inhibition of microbial growth at 45 uM after 24 hrs; assay type: functional, organism-based; how it was run: as §1
Pseudomonas aeruginosa [5] = test: Antimicrobial activity against Pseudomonas aeruginosa assessed as inhibition of microbial growth at 45 uM after 24 hrs; assay type: functional, organism-based; how it was run: as §1
Enterobacter cloacae [6] = test: Antimicrobial activity against Enterobacter cloacae assessed as inhibition of microbial growth at 45 uM after 24 hrs; assay type: functional, organism-based; how it was run: as §1
Enterococcus faecium [7] = test: Antimicrobial activity against Enterococcus faecium assessed as inhibition of microbial growth after 24 hrs; assay type: functional
How it was run: (§2)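 Broth microdilution against multidrug-resistant clinical ESKAPE isolates. Overnight cultures (TSB for Gram-positives, LB for Gram-negatives) diluted 1:1000 in fresh medium, compound in DMF (≤2.0% DMF) added at decreasing concentrations, 37°C.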

Staphylococcus aureus [8] = test: Antimicrobial activity against Staphylococcus aureus assessed as inhibition of microbial growth after 24 hrs; assay type: functional; how it was run: as §2
Klebsiella pneumoniae [9] = test: Antimicrobial activity against Klebsiella pneumoniae assessed as inhibition of microbial growth after 24 hrs; assay type: functional; how it was run: as §2
Acinetobacter baumannii [10] = test: Antimicrobial activity against Acinetobacter baumannii assessed as inhibition of microbial growth after 24 hrs; assay type: functional; how it was run: as §2
Pseudomonas aeruginosa [11] = test: Antimicrobial activity against Pseudomonas aeruginosa assessed as inhibition of microbial growth after 24 hrs; assay type: functional; how it was run: as §2
Enterobacter cloacae [12] = test: Antimicrobial activity against Enterobacter cloacae assessed as inhibition of microbial growth after 24 hrs; assay type: functional; how it was run: as §2

| SMILES | growth inhibition (GI) (Enterococcus faecium [1]) | growth inhibition (GI) (Staphylococcus aureus [2]) | growth inhibition (GI) (Klebsiella pneumoniae [3]) | growth inhibition (GI) (Acinetobacter baumannii [4]) | growth inhibition (GI) (Pseudomonas aeruginosa [5]) | growth inhibition (GI) (Enterobacter cloacae [6]) | MIC (Enterococcus faecium [7]) | MIC (Staphylococcus aureus [8]) | MIC (Klebsiella pneumoniae [9]) | MIC (Acinetobacter baumannii [10]) | MIC (Pseudomonas aeruginosa [11]) | MIC (Enterobacter cloacae [12]) |
| --- | --- | --- | --- | --- | --- | --- | --- | --- | --- | --- | --- | --- |
| N=C1NC[C@H](CCCCN2C[C@@H](Cc3cccc4ccccc34)N(CCc3ccc(-c4ccccc4)cc3)C2=N)N1CCc1cccc(C(F)(F)F)c1 | Active | Active | Active | Active | Active | Active | – | – | – | – | – | – |
| N=C1NC[C@H](CCCCN2C[C@@H](Cc3cccc4ccccc34)N(CCCCC3CCCCC3)C2=N)N1CCc1cccc(C(F)(F)F)c1 | Active | Active | Active | Active | Active | Active | – | – | – | – | – | – |
| CCCC[C@H]1CN(CCCC[C@H]2CNC(=N)N2CCCCC2CCCCC2)C(=N)N1CCCCC1CCCCC1 | Active | Active | Active | Active | Active | Active | – | – | – | – | – | – |
| N=C1NC[C@H](CCCCN2C[C@H](CC3CCCCC3)N(CCCCC3CCCCC3)C2=N)N1CCc1cccc(C(F)(F)F)c1 | Active | Active | Active | Active | Active | Active | – | – | – | – | – | – |
| CCCC[C@H]1CN(CCCC[C@H]2CNC(=N)N2CCc2cccc(C(F)(F)F)c2)C(=N)N1CCc1ccc(-c2ccccc2)cc1 | Active | Active | Active | Active | Active | Active | – | – | – | – | – | – |
| N=C1NC[C@H](CCCCN2C[C@@H](Cc3cccc4ccccc34)N(CCCCC3CCCCC3)C2=N)N1CCCCC1CCCCC1 | Active | Active | Active | Active | Active | Active | – | – | – | – | – | – |
| N=C1NC[C@H](CCCCN2C[C@@H](Cc3cccc4ccccc34)N(CCc3ccc(-c4ccccc4)cc3)C2=N)N1CCC12CC3CC(CC(C3)C1)C2 | inactive | inactive | inactive | inactive | inactive | inactive | – | – | – | – | – | – |
| CCCC[C@H]1CN(CCCC[C@H]2CNC(=N)N2CCC23CC4CC(CC(C4)C2)C3)C(=N)N1CCCCC1CCCCC1 | Active | Active | Active | Active | Active | Active | – | – | – | – | – | – |
| N=C1NC[C@H](CCCCN2C[C@@H](Cc3cccc4ccccc34)N(CCc3ccc(-c4ccccc4)cc3)C2=N)N1CCCCC1CCCCC1 | Active | Active | Active | Active | Active | Active | – | – | – | – | – | – |
| CCCCCCCN1C(=N)N(CCCC[C@H]2CNC(=N)N2CCc2cccc(C(F)(F)F)c2)C[C@H]1Cc1cccc2ccccc12 | Active | Active | Active | Active | Active | Active | – | – | – | – | – | – |
| N=C1NC[C@H](CCCCN2C[C@@H](Cc3cccc4ccccc34)N(CCCCC3CCCCC3)C2=N)N1CCC12CC3CC(CC(C3)C1)C2 | inactive | inactive | inactive | inactive | inactive | inactive | – | – | – | – | – | – |
| N=C1NC[C@H](CCCCN2C[C@H](CC3CCCCC3)N(CCc3ccc(-c4ccccc4)cc3)C2=N)N1CCc1cccc(C(F)(F)F)c1 | Active | Active | Active | Active | Active | Active | – | – | – | – | – | – |
| CCC(C)CN1CCN(CCCC[C@H]2CNC(=N)N2CC2CCC(C)CC2)C1=N (some centres undefined) | – | – | – | – | – | – | inactive | inactive | inactive | inactive | inactive | inactive |
| CCC[C@@H]1CN(CCCC[C@H]2CNC(=N)N2CC2CCCCC2)C(=N)N1CCc1cccc(C)c1 | – | – | – | – | – | – | inactive | inactive | inactive | inactive | inactive | inactive |
| CCCCCCCN1C(=N)NC[C@@H]1CCCCN1C[C@H]([C@@H](C)CC)NC1=N | – | – | – | – | – | – | inactive | inactive | inactive | inactive | inactive | inactive |
| CC[C@H](C)[C@H]1CN(CCCC[C@H]2CNC(=N)N2CC2CCC(C)CC2)C(=N)N1 (some centres undefined) | – | – | – | – | – | – | inactive | inactive | inactive | inactive | inactive | inactive |
| CCC(C)CN1C(=N)N(CCCC[C@H]2CNC(=N)N2CC2CCCCC2)C[C@@H]1[C@@H](C)CC (some centres undefined) | – | – | – | – | – | – | inactive | inactive | inactive | inactive | inactive | inactive |
| Cc1cccc(CCN2CCN(CCCC[C@H]3CNC(=N)N3CC3CCC(C)CC3)C2=N)c1 (some centres undefined) | – | – | – | – | – | – | inactive | inactive | inactive | inactive | inactive | inactive |
| CCC[C@@H]1CN(CCCC[C@H]2CNC(=N)N2CC2CCCCC2)C(=N)N1CC(C)CC (some centres undefined) | – | – | – | – | – | – | inactive | inactive | inactive | inactive | inactive | inactive |
| CCCCCCCN1C(=N)NC[C@@H]1CCCCN1C[C@@H](CCC)N(CC(C)CC)C1=N (some centres undefined) | – | – | – | – | – | – | inactive | inactive | inactive | inactive | inactive | inactive |
| CCCCCCCN1C(=N)NC[C@@H]1CCCCN1C[C@H]([C@@H](C)CC)N(CC(C)CC)C1=N (some centres undefined) | – | – | – | – | – | – | inactive | inactive | inactive | inactive | inactive | inactive |
| CCCCCCCN1C(=N)NC[C@@H]1CCCCN1CCNC1=N | – | – | – | – | – | – | inactive | inactive | inactive | inactive | inactive | inactive |
| CCC[C@@H]1CN(CCCC[C@H]2CNC(=N)N2CC2CCCCC2)C(=N)N1 | – | – | – | – | – | – | inactive | inactive | inactive | inactive | inactive | inactive |
| CCCCCCCN1C(=N)NC[C@@H]1CCCCN1CCN(CC(C)CC)C1=N (some centres undefined) | – | – | – | – | – | – | inactive | inactive | inactive | inactive | inactive | inactive |
